From PubChem
Not all results are given here.
PGC1a acetyl up: compounds raising PGC1a acetylation signal, primary screen, PGC1a modulator project, cell-based, U2OS, AlphaScreen, signal-increasing mode | AID 651723, 2012 | activation, % at 15.6 µM | 0.21% of 350,000 active | overnight;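 active means every replicate reaching activation of at least 50%, whatever the mean replicate activation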;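 further: hits raise the AlphaScreen acetylation signal above neutral controls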
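System: flag-PGC1a/GCN5 U2OS cells / Input: 7000 cells/well / Compound: single test concentration per compound / Incubation: overnight compound treatment, 37 °C / Technique: AlphaScreen on lysates with anti-acetyl-lysine antibody, acceptor and donor beads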
G6PC hep suppr: suppressors of forskolin-stimulated G6PC mRNA, dose response, PGC-1a acetylation activator project, cell-based, hepatocytes, RT-qPCR, cherry-picked samples; 240 tested, under 10 active; primary mouse hepatocytes; G6PC suppression (normalized activity, % of positive control; higher = more suppression), % at 26 µM; AID 743463, 2014; shares compounds with PGC1a acetyl up;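 active means dose curves showing G6PC suppression whose half-maximal dose is at most twice the top valid dose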;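 further: G6PC expression relative to GAPDH housekeeping gene as delta delta Ct; 0% = median of neutral control wells and 100% = median of positive control wells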
Hep PCK1 suppr: suppression of PCK1 mRNA in primary hepatocytes, dose response, PGC-1a acetylation activator project, cell-based, primary mouse hepatocytes, RT-qPCR, cherry-pick. shares compounds with PGC1a acetyl up. PCK1 expression decrease, unspecified at 26 µM. forskolin-stimulated. AID 743465, 2014. 230 tested, under 10 active;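 active means compounds lowering PCK1 expression whose fitted half-maximal concentration is at most twice the top tested dose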;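 further: values are delta delta Ct of PCK1 relative to GAPDH; higher delta delta Ct means lower PCK1 expression so positive values indicate hits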
PGC1a hep suppr: suppression of PGC-1a mRNA in primary hepatocytes, dose response, PGC-1a acetylation activator project, cell-based, primary mouse hepatocytes, RT-qPCR, cherry-pick. shares compounds with PGC1a acetyl up. PGC-1a mRNA qPCR, forskolin; top dose 26 µM. max activity (PGC-1a expression decrease), %. 240 tested, under 10 active;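 active means compound lowering PGC-1a expression with fitted half-maximal concentration at most twice its top tested dose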;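 further: 0% = neutral control wells median and 100% = positive control wells median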
Numbers without * were called inactive.

O=C(c1cccc(N2C(=O)C3C4C=CC(C4)C3C2=O)c1)N1CCCc2ccccc21 (configuration not stated) was read as PGC1a acetyl up -42.1.
Nc1ncc([N+](=O)[O-])c(N2CCCCCC2)n1 was read as PGC1a acetyl up -52.6.
For C[N+]1(C)CCC(=C2c3ccccc3CC(=O)c3sccc32)CC1 the results were PGC1a acetyl up -93.7.
`Cc1ccc(C(=O)c2cncc(Br)c2)cc1` gave PGC1a acetyl up -42.0.
Screening Cc1cc(C)c2nc(N(CCCN(C)C)C(=O)c3ccc(S(=O)(=O)N4CCCCCC4)cc3)sc2c1 returned PGC1a acetyl up 63.6*, G6PC hep suppr inactive, Hep PCK1 suppr 183 and PGC1a hep suppr 40.5.
For Cc1cc(C)c(C#N)c(N2CCN(c3ccccc3)CC2)n1 the results were PGC1a acetyl up -48.9.
For C[C@@H]1CN([C@H](C)CO)C(=O)c2c(c3ccccc3n2C)-c2ccccc2CO[C@@H]1CN(C)C(=O)c1ccccc1 the results were PGC1a acetyl up 57.7*, G6PC hep suppr 73.4, Hep PCK1 suppr inconclusive and PGC1a hep suppr inconclusive.
For C[C@@H]1CCCCO[C@H](CN(C)Cc2ccc(Cl)c(Cl)c2)[C@H](C)CN([C@@H](C)CO)C(=O)c2cc(NC(=O)Nc3ccc(F)cc3)ccc2O1 the results were PGC1a acetyl up -43.1.
Screening O=C(c1ccc(Cl)cc1)C(Cn1cncn1)C(Sc1ccccc1)c1ccccc1 (configuration not stated) returned PGC1a acetyl up -61.3.
For CCCCNC(=O)C1CCN(Cc2ccccn2)CC1 the results were PGC1a acetyl up -45.9.
For C[C@@H]1CN([C@H](C)CO)C(=O)c2cc(NS(C)(=O)=O)ccc2O[C@@H]1CN(C)S(=O)(=O)c1ccc(Cl)cc1 the results were PGC1a acetyl up -41.9.
`CCc1c(C)nc(N)nc1Cl` gave PGC1a acetyl up -46.8.
For Cc1ccc(C(=O)c2c[nH]c(C(=O)NCc3cccnc3)c2)cc1 the results were PGC1a acetyl up 75.4*, G6PC hep suppr 17.8, Hep PCK1 suppr 156 and PGC1a hep suppr 37.2.
`CN(C[C@H]1N[C@@H](CO)[C@@H]1c1ccc(C2=CCCC2)cc1)C(=O)c1cccc(F)c1` gave PGC1a acetyl up -76.2.
`Cc1c(C(=O)OCC(=O)c2c(N)n(CC(C)C)c(=O)n(C)c2=O)oc2ccccc12` gave PGC1a acetyl up 63.6*, G6PC hep suppr 66.2, Hep PCK1 suppr 80.7 and PGC1a hep suppr 9.5.
OC[C@@H]1[C@H](c2ccc(/C=C/c3ccccc3)cc2)[C@H]2CN(CCC(F)(F)F)CCCCN12 was read as PGC1a acetyl up 66.8*.
For O=C(NCCCN1CCOCC1)c1ccccc1N1C(=O)[C@@H]2Cc3c([nH]c4ccccc34)C(c3ccccc3)N2C1=O (some centres not stated) the results were PGC1a acetyl up 319.8*, G6PC hep suppr 229.8, Hep PCK1 suppr 82.7 and PGC1a hep suppr 63.0.
Cc1noc(/C=C/N(C)C)c1S(=O)(=O)N(C)CC(=O)NC1CCCCC1 was read as PGC1a acetyl up -43.2.
Screening O=C(CNC(=O)C1CCCCC1)OCC(=O)c1ccc(Cl)s1 returned PGC1a acetyl up -45.2.
Screening CN1Cc2c(N3CCOCC3)nc3sc(C(=O)c4ccc(Br)cc4)c(N)c3c2CC1(C)C returned PGC1a acetyl up 82.6*, G6PC hep suppr 234.8, Hep PCK1 suppr 208 and PGC1a hep suppr 48.5.
O=C1CCCC(O)=C1N=Nc1ccc2c(c1)OCO2 was read as PGC1a acetyl up -46.8.
For Cc1ccccc1CS(=O)(=O)c1nnc([C@H](Cc2ccccc2)NC(=O)OC(C)(C)C)o1 the results were PGC1a acetyl up -54.9.
`CC1OC(CC(=O)O)CC2=C1C(=O)c1c(O)cccc1C2=O` (configuration not stated) gave PGC1a acetyl up -74.8.
COc1ccc(CCNC(=O)c2cc(-c3ccco3)on2)cc1OC was read as PGC1a acetyl up 87.4*, G6PC hep suppr -12.0, Hep PCK1 suppr -7.11 and PGC1a hep suppr inconclusive.
For N#Cc1c(-c2ccccc2)c(-c2ccccc2)nn(CC(=O)NNC(=O)Nc2ccc(Cl)cc2)c1=O the results were PGC1a acetyl up -40.0.
`Cc1noc(C)c1NC(=O)N[C@H]1C=C[C@H](CC(=O)NCc2ccc(Cl)c(Cl)c2)O[C@H]1CO` gave PGC1a acetyl up -49.2.
For CCCS(=O)(=O)Nc1cccc(-c2nc3cccnc3s2)c1 the results were PGC1a acetyl up inconclusive, G6PC hep suppr -45.3, Hep PCK1 suppr -26.7 and PGC1a hep suppr 35.3.
`O=[N+]([O-])c1ccc(/C=N/n2c(CO)nc3ccccc32)s1` gave PGC1a acetyl up 52.7*.
`N#Cc1c(C#N)c(O)c2ccccc2c1O` gave PGC1a acetyl up -46.1.
For COc1ccc2c3c(n(C)c2c1)[C@H](CO)NCC31CCN(Cc2cc(-c3ccccc3)on2)CC1 the results were PGC1a acetyl up -68.9.
For CCn1c(=O)c2c(cnn2C)c2ccccc21 the results were PGC1a acetyl up -30.1.
`NS(=O)(=O)c1ccc(CCNC(=O)c2ccc3nc4ccc(Cl)cc4c(=O)n3c2)cc1` gave PGC1a acetyl up 85.3*.
`Fc1ccc(-c2nn3c(C4COc5ccccc5O4)nnc3s2)cc1` (configuration not stated) gave PGC1a acetyl up 55.0*, G6PC hep suppr 38.7, Hep PCK1 suppr -36.2 and PGC1a hep suppr 79.3.
Screening Cc1ccc2nc(SCC(=O)Nc3ccc(F)cc3)nc(=O)n2c1 returned PGC1a acetyl up -76.3.
CC1(C)CC(=O)C(C=NCC(N)=O)=C(O)C1 was read as PGC1a acetyl up -52.2.
Screening Cc1[nH]c(=O)[nH]c(=O)c1S(=O)(=O)Nc1ccc(F)c(Cl)c1 returned PGC1a acetyl up -46.7.
For COc1ccc(-c2csc(N(CCCN(C)C)C(=O)c3cccs3)n2)cc1 the results were PGC1a acetyl up -46.1.
For O=C(Nc1cccnc1)c1ccc(Br)s1 the results were PGC1a acetyl up inconclusive, G6PC hep suppr -7.9, Hep PCK1 suppr 26.8 and PGC1a hep suppr 47.0.
CC(=O)N1CCN(C(C)=O)C1c1ccccc1 was read as PGC1a acetyl up -46.7.
COc1ccc(C)cc1NS(=O)(=O)c1ccc(NC(=O)CN(c2cc([N+](=O)[O-])ccc2C)S(C)(=O)=O)cc1 was read as PGC1a acetyl up 474.1*.
COc1ccc(/C=N/Nc2nc3ccccc3[nH]2)c(OC)c1OC was read as PGC1a acetyl up -50.3.
O=C(CCNNC(=O)c1ccncc1)NCc1ccccc1 was read as PGC1a acetyl up -51.4.
CC(C)(C)OC(=O)NCCc1nnc(SCc2ccc(Cl)cc2)o1 was read as PGC1a acetyl up -41.0.
`COc1cc(/C=N/NC(=O)c2ccncc2)ccc1OC(C)=O` gave PGC1a acetyl up -48.7.
CCOCCOC(=O)C(C)Oc1ccc(Oc2nc(Cl)ccc2Cl)cc1 (configuration not stated) was read as PGC1a acetyl up -88.5.
For C[C@H]1CN([C@@H](C)CO)C(=O)c2cc(C3=CCCC3)cnc2O[C@@H]1CN(C)C(=O)c1cccnc1 the results were PGC1a acetyl up -53.2.
Screening CCN(CC)c1ccc(C(=C2C=CC(=[N+](CC)CC)C=C2)c2ccc(N(CC)CC)cc2)cc1 returned PGC1a acetyl up -83.4.
CC/C(=C(\c1ccc(O)cc1)c1ccc(OCCN(C)C)cc1)c1ccccc1 was read as PGC1a acetyl up 62.5*.
`COc1ccc(-c2nc(N)c(C#N)c(-c3cccnc3)c2C)cc1` gave PGC1a acetyl up inconclusive, G6PC hep suppr 1.9, Hep PCK1 suppr 7.46 and PGC1a hep suppr 39.8.
